The values that follow come from ChEMBL document CHEMBL4715787, “Radiofluorinated N-Octanoyl Dopamine ([F]F-NOD) as a Tool To Study Tissue Distribution and Elimination of NOD in Vitro and in Vivo” (J Med Chem, 2016).

The structures appear in SMILES notation. Active and inactive are the calls of the source. The rule behind the calls is not given here.

Data set [1] is described as follows: Drug distribution in Lewis rat bone assessed as standard uptake value at 4.8 to 13.2 MBq measured after 120 mins. Type of data set: ADME, tissue-based, Bone element. Particulars: in vivo, 2 h, dose 4.8-13.2 MBq.
A short description of data set [2]: Drug distribution in Lewis rat bladder assessed as standard uptake value at 4.8 to 13.2 MBq measured after 120 mins. It counts as ADME, tissue-based, Urinary bladder. Particulars: in vivo, 2 h, dose 4.8-13.2 MBq.
Data set [3] is described as follows: Drug accumulation in Lewis rat bone at 4.8 to 13.2 MBq measured after 60 mins by PET imaging analysis. Type of data set: ADME, tissue-based, Bone element. The following applies: in vivo, 1 h, dose 4.8-13.2 MBq.
The nature of data set [4]: Drug distribution in Lewis rat liver assessed as standard uptake value at 4.8 to 13.2 MBq measured at 8 min by PET imaging analysis. Type of data set: ADME, tissue-based. The following applies: in vivo, dose 4.8-13.2 MBq.
Data set [5] is described as follows: Drug distribution in Lewis rat bladder at 4.8 to 13.2 MBq measured within 30 mins by PET imaging. Type of data set: ADME, tissue-based, Urinary bladder. Particulars: in vivo, 0.5 h, dose 4.8-13.2 MBq.
Data set [6] is described as follows: Drug distribution in Lewis rat kidney assessed as standard uptake value at 4.8 to 13.2 MBq observed between 5 to 10 mins by PET imaging analysis. It counts as ADME, tissue-based. The following applies: in vivo, dose lower 4.8 MBq, time lower 5 min, dose upper 13.2 MBq, time upper 10 min.
Data set [7] can be described thus: Drug uptake in human HUVEC lysate extracts assessed as retention time incubated for 120 mins by HPLC analysis. Type of data set: ADME, subcellular. The following applies: 2 h. The method in brief: (§1)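 HUVEC incubated with ~450 kBq 18F tracer per well in 1 mL medium at 37 °C, normal atmosphere, for up to 120 min. Supernatant collected, cells washed 3× with PBS, lysed and scraped for gamma counting; associated activity expressed as % of applied dose. Lysate extracts analysed by radio-HPLC; three independent experiments, mean ± SD.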

The nature of data set [8]: Drug transport in HUVEC assessed as cell association incubated for 120 mins by HPLC analysis. Type of data set: ADME, tissue-based. Particulars: human, 2 h, in the assay text read “by gamma counting” for “by HPLC analysis”. The method in brief:
as §1

Data set [9] is described as follows: Metabolic stability of compound in rat plasma assessed as compound recovery rate measured after 120 mins by radio-HPLC analysis. It counts as ADME, cell-free. Particulars: read-out: Drug recovery. In short, it runs like this:
(§2)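 18F tracer in PBS/3% EtOH (100 µL) shaken with rat plasma (200 µL) at 37 °C for 120 min. Samples at 30, 60, 120 min deproteinized with equal volume acetonitrile at 0 °C; supernatant analysed by radio-TLC and radio-HPLC for radiochemical purity and recovery.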

The nature of data set [10]: Metabolic stability of compound in rat plasma assessed as radiochemical purity measured after 120 mins by radio-HPLC analysis. Type of data set: ADME, cell-free. Particulars: read-out: Stabilty. In short, it runs like this: as §2
Data set [11] is described as follows: Lipophilicity, log D of compound in n-octanol and phosphate buffered saline at pH 7.5 by shake flask method. Type of data set: physicochemical. The method in brief: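 Shake-flask partition of the 18F tracer between n-octanol and PBS at pH 7.5, following OECD guideline; n = 3.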
Data set [12] addresses T1, Catechol O-methyltransferase (Homo sapiens, UniProt P21964).
T1 sequence (P21964 whole entry): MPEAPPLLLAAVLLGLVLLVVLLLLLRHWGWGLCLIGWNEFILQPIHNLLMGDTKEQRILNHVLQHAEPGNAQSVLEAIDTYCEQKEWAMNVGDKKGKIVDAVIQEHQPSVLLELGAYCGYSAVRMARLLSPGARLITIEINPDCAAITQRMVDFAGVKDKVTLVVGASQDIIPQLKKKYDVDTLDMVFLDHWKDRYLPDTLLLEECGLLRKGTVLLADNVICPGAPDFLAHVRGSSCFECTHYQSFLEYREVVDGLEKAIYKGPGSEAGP
Put plainly: Substrate activity at COMT (unknown origin) assessed as N-(2-Fluoro-4,5-dimethoxyphenethyl)octanamide formation in presence of cofactor SAM at 180 mins by HPLC analysis. Type of data set: ADME. The following applies: 3 h. The method in brief: (§3)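 COMT reaction for lipophilic substrates: Tris buffer pH 8.0 with MgCl2 and dithiothreitol, 10 µL Tween20, 300 nmol SAM, 300 nmol substrate (from 100 mM ethanol stock), 75 units COMT in 1% BSA, 37 °C for 2–4 h. Cooled on ice, centrifuged, CHCl3-extracted, residue in 1:1 MeCN/water analysed by HPLC against methylated references.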

The subject of data set [13] is HUVEC. Put plainly: Antiinflammatory activity in HUVEC assessed as inhibition of TNFalpha-stimulated VCAM1 expression at higher concentration measured after overnight incubation by Western blot analysis. Type of data set: functional, cell-based. The following applies: Homo sapiens. The method in brief: (§4)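 Primary HUVEC (from fresh umbilical cord, endothelial growth medium with 2% FBS, used at 80–90% confluence) treated with compound; VCAM-1 read-out under TNFα stimulation. Lysates in Triton/deoxycholate buffer; 15 µg protein resolved on 10% SDS-PAGE, semidry-blotted to PVDF, probed overnight at 4 °C for VCAM-1 or HO-1, visualized by ECL. Blots stripped and reprobed for β-actin as loading control.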

For data set [14], the system named is HUVEC. Put plainly: Antiinflammatory activity in HUVEC assessed as inhibition of TNFalpha-stimulated VCAM1 expression at lower concentration measured after overnight incubation by Western blot analysis. It counts as functional, cell-based. Particulars: Homo sapiens. In short, it runs like this:
as §4

The target of data set [15] is T2, Nuclear factor erythroid 2-related factor 2 (Homo sapiens) (UniProt Q16236).
T2 sequence (whole entry): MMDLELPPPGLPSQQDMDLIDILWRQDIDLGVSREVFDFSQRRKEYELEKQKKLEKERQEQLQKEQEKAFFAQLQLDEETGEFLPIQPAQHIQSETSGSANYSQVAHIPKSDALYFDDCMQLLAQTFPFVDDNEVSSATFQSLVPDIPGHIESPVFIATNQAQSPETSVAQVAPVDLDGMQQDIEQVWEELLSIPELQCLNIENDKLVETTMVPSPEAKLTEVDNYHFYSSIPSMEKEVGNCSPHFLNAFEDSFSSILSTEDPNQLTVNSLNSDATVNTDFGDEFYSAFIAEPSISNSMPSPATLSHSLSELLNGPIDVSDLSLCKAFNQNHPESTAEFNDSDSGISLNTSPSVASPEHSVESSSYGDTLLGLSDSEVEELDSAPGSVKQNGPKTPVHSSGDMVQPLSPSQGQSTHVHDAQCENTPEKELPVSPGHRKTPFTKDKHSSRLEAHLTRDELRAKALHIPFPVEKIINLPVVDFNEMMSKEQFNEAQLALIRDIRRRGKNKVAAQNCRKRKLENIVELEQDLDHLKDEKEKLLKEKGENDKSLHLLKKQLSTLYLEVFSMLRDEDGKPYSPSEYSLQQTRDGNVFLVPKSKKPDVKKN
Description: Activation of NRF2 in HUVEC assessed as induction of HO1 expression at lower concentration measured after overnight incubation by Western blot analysis. It counts as tissue-based. In short, it runs like this: as §4

The target of data set [16] is T2, Nuclear factor erythroid 2-related factor 2 (Homo sapiens). Put plainly: Activation of NRF2 in HUVEC assessed as induction of HO1 expression at higher concentration measured after overnight incubation by Western blot analysis. It counts as tissue-based. Particulars: filed as activator. In short, it runs like this: as §4
Data set [17] in a line: Redox activity of compound assessed as quenching of luminescence by horseradish peroxidase coupled luminol assay. Type of data set: physicochemical. The method in brief:
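Peroxidase-luminol chemiluminescence: serial dilutions in water added to mix of 2.5 mM luminol, 0.9 mM p-coumaric acid and H2O2, with HRP; quenching read immediately on a plate reader. Expressed relative to compound-free control; at least three independent measurements per concentration; EC50 from concentration–response; ANOVA with LSD post-hoc.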

The target of data set [18] is Transient receptor potential cation channel subfamily V member 1 (Rattus norvegicus) (UniProt O35433). Put plainly: (§5) Activation of rat TRPV1 transfected in HEK293 cells assessed as increase in calcium influx in presence of capsaicin by FURA-2-AM dye based fluorescence assay. It counts as cell-based. Particulars: filed as activator. The method in brief: (§6)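 HEK293 transiently transfected with rat TRPV1, imaged 48 h later in HEPES-buffered extracellular solution (1.8 mM CaCl2) after 1 µM FURA-2AM loading. 340/380 nm excitation ratio at 510 nm, sampled at 0.5 Hz. Compound applied at several concentrations, then 10 µM capsaicin after washout to mark transfected cells. Peak minus baseline; each coverslip one experiment, n = 3–13; two-way ANOVA.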

In data set [19] the target is Transient receptor potential cation channel subfamily V member 1 (Rattus norvegicus, UniProt O35433). The description is as §5. Type of data set: cell-based. In short, it runs like this:
as §6

The subject of data set [20] is HUVEC. Put plainly: Protection against cold inflicted injury in HUVEC assessed as 25 to 100 uM pretreated for 2 hrs followed by washout and subsequent incubation for 20 hrs at 4 degC by LDH assay. The following applies: Homo sapiens, dose 25-100 µM. Type of data set: functional, cell-based.
Data set [21] concerns the target T1, Catechol O-methyltransferase. Description: Substrate activity at COMT (unknown origin) assessed as N-(4-Hydroxy-3-methoxyphenethyl)octanamide formation in presence of cofactor SAM at 180 mins by HPLC analysis. Type of data set: ADME. The following applies: 3 h. The method in brief: as §3

Sequence of Transient receptor potential cation channel subfamily V member 1 (Rattus norvegicus) (O35433 whole entry): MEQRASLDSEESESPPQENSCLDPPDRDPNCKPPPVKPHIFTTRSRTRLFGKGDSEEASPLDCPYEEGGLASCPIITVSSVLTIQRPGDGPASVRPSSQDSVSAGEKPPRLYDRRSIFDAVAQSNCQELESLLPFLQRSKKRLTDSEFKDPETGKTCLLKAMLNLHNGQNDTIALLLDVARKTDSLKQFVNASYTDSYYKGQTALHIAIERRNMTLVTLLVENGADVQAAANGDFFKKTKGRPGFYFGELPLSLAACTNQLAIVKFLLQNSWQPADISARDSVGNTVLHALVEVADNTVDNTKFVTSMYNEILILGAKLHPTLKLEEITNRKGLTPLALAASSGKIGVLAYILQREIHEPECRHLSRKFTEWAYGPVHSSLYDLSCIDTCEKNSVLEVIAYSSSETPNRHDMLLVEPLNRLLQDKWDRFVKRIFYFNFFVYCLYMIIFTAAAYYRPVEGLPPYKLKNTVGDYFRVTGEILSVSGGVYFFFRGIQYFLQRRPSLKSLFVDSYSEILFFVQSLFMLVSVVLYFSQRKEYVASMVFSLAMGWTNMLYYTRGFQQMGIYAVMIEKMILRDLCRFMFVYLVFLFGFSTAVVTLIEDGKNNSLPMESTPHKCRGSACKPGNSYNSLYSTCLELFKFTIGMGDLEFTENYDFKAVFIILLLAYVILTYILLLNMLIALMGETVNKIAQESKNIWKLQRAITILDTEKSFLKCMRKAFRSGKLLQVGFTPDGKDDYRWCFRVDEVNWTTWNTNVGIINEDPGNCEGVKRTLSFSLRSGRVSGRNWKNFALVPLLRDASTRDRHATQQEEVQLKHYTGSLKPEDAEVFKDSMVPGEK
Sequence of Transient receptor potential cation channel subfamily V member 1 (O35433 whole entry): as above

In the case of `CCCCCCCC(=O)NCCc1cc(O)c(O)cc1[18F]`, the SUV in [1] is 9.8 g/mL; in data set [2], 38.5 g/mL; in [4], 21 g/mL; in [6], 8 g/mL. In addition, the Drug uptake entry in data set [3] and in data set [5] was “Active” in each case. Also, in data set [7], the Retention_time was 4.07 min. For the same compound, the Drug transport in data set [8] turned out to be 0.14 %ID. Further, the remaining at 2 h in [9] was 77%; in data set [10] it was no less than 98%. In data set [11], the log distribution coefficient (logD) was 3.35.
For `CCCCCCCC(=O)NCCc1cc(O)c(O)cc1F`, the Drug metabolism result in [12] was “Metabolite_Detected”. Also, the result (in the data set on HUVEC [13]; in [16]; in the data set with HUVEC [20]) was Active. The result (in the data set with HUVEC [14]; in [15]) was inactive. Further, the EC50 in data set [17] is 32.6 µM; in [19], 45.9 µM. Moreover, in data set [18], the Activity entry is “Dose-dependent effect”.
Consider `CCCCCCCC(=O)NCCc1ccc(O)c(O)c1`, for which the Drug metabolism entry in data set [21] was “Metabolite_Detected”. Also, the outcome (in the data set on HUVEC [13]; in data set [16]; with HUVEC [20]) was Active. Besides, the concentration for a half-maximal effect (EC50) is 12.1 µM in data set [17] and 7.1 µM in [19]. For the same compound, the Activity entry in data set [18] is “Dose-dependent effect”.
